Shown are actives, neighbours in structure and some others; about 2.6% of the full set was active somewhere.
RAD54 branch = inhibitors of human RAD54 branch migration, primary screen, biochemical, fluorescence, single point; inhibition, % at 10.4 µM; DNA repair and recombination protein RAD54-like (Homo sapiens), Q92698; RAD54 Holliday junction branch migration, FAM/BHQ fluorescence; 0.14% of 360,000 active;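 active = mean normalized replicate activity at least 40 and at least half of replicates scoring 40 or more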;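 note: 0% = median of neutral control wells and 100% = median of positive control wells; inhibitors cause a drop in the FAM fluorescence signal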
E-selectin induc = E-selectin induction in HUVECs, primary screen, imaging, HUVEC, immunofluorescence imaging, single point; activation, % at 7.58 µM; normalized: neutral wells 0, TNF-alpha wells 100; 0.37% of 260,000 active; P16581;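 active = mean E-selectin-positive cell signal at least 10% of the positive control, reached in at least 60% of replicates, without over 20% cell loss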
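Material: HUVEC primary endothelial cells; Amount: 3,000 cells per well; Dosing: single concentration; Medium: EGM-2 growth medium on 0.1% gelatin-coated wells; Read-out basis: percent E-selectin-positive cells; Signal: immunofluorescence imaging; Control set: TNF-alpha, DMSO.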
rRNA inh HTS = reduced GFP signal of wild-type E. coli, primary screen, bacterial rRNA inhibitor project, GFP/RFP fluorescence, OD600, single point; E. coli WT GFP vs humanized-ribosome RFP mutants, 24 h; stronger effect = lower value; DMSO median 0, no signal -100; GFP signal change (wild-type ribosome), % (no concentration beside the values); 1.6% of 350,000 active;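 active = significant combined selectivity score with lowered wild-type GFP, culture density cut under 30%, mutant RFP and density less affected; inactive = any of these conditions unmet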
AF4-AF9 inh = inhibitors of AF4 peptide binding to AF9, primary screen, biochemical, AlphaScreen, biotin-AF4 peptide, FLAG-AF9, single point; inhibition, % at 10 µM; 0.47% of 350,000 active; AID 651704, 2012;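 active = every replicate reaching a set inhibition limit, whatever the replicate mean, cut at about 25% in these data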;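 note: 0% = plate neutral control median and 100% = total signal loss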
Target sequence (P42568 whole entry, looked up): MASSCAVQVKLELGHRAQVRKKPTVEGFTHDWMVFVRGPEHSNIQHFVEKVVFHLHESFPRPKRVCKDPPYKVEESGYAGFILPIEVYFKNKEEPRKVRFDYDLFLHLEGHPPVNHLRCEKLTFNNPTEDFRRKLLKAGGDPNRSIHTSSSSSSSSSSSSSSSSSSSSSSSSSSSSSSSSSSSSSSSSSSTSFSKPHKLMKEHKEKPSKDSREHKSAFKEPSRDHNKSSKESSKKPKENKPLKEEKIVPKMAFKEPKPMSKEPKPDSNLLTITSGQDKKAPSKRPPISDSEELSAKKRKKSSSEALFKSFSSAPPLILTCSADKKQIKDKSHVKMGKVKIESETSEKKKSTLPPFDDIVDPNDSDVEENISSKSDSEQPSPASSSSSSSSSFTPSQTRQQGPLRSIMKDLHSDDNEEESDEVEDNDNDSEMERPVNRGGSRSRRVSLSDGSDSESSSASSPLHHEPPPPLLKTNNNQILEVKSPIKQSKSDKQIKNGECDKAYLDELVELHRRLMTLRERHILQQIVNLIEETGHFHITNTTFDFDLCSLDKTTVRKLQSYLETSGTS
INS-1E GSIS act = GLuc luminescence reporter in INS-1E cells, primary screen for activators of glucose-dependent secretion of insulin; INS-1E GLuc reporter insulin secretion, 2-3 h; activation, % at 16.6 µM; 0.61% of 370,000 active;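 active = lowest replicate activation of at least 40%, so every replicate reaches that level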;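 note: 0% = median of neutral control wells and 100% = median of IBMX positive control wells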
RAD52 inh = RAD52 DNA annealing inhibitors, primary screen, biochemical, FRET, single point, set 2; recombinant RAD52 DNA annealing, FRET fluorescence; DNA repair protein RAD52 homolog (Homo sapiens), P43351; 0.46% of 360,000 active; inhibition, % at 18.7 µM;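 active = every replicate showing at least 50% inhibition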
* = called active by the depositor; ? = inconclusive; / = no result given; ! = repeats disagree.

SMILES	RAD54 branch	E-selectin induc	rRNA inh HTS	AF4-AF9 inh	INS-1E GSIS act	RAD52 inh
Nc1nc(N)c(N=O)c(Nc2cccc(Cl)c2)n1	/	0	/	6	41*	-21
COc1cccc(N/C=C/c2onc(C)c2[N+](=O)[O-])c1	2	/	/	/	52*	/
Cc1ccc(N=c2c([N+](=O)[O-])nn(-c3ccccc3)n2O)c(C)c1	2	/	-25*	?	27	-8
CCOCCCNC(=O)/C=C1\Sc2ccccc2N(Cc2ccccc2F)C1=O	-13	0	-17*	-3	/	-7
O=C(NC1CCCCC1)c1cccnc1Sc1ccccc1Cl	-1	0	6	-1	20	-17
Cc1nc2c(C#N)c[nH]n2c(=O)c1Cc1ccccc1	-2	/	-22*	1	-5	-25
COCC(=O)N1CC2(CN(Cc3ccccc3)C2)c2c([nH]c3cc(OC)ccc23)[C@H]1CO	/	0	0	1	7	5
CCCNC(=O)N1CC2(CN(CC3CCOCC3)C2)c2c(n(C)c3cc(OC)ccc23)[C@H]1CO	/	0	1	0	19	-10
CN(C)C(=O)c1cccc(-c2ccc3c(c2)[C@@H]2[C@@H](CCN2C(=O)C2CCC2)[C@@H](CO)N3)c1	/	0	-1	2	13	-7
COC(=O)C[C@@H]1CC[C@H]2[C@@H](COc3ccc(NC(=O)c4cc(F)cc(F)c4)cc3C(=O)N2C)O1	0	0	-3	/	-7	/
CC1(Cc2cc(Cl)ccc2C(F)(F)F)C(=O)Nc2ccc(-c3ccc(F)c(Cl)c3)cc21 (stereo unspecified)	-5	0	3	0	283*	-22
O=C(Nc1ccc(S(=O)(=O)N2CCCCCC2)cc1)c1[nH]ncc1[N+](=O)[O-]	10	0	-40*	2	13	-27
CNC[C@H]1Oc2c(NS(=O)(=O)c3cn(C)cn3)cccc2C(=O)N([C@H](C)CO)C[C@@H]1C	-2	0	2	-2	6	1
CCN1CCN(c2ccc(S(=O)(=O)N3CCCCC3)cc2NC(=O)/C=C/c2ccc([N+](=O)[O-])cc2)CC1	-4	/	-4	14	-24	12
COc1ccc(CN(C)C[C@H]2Oc3ccc(NC(=O)CCCN(C)C)cc3C(=O)N([C@H](C)CO)C[C@H]2C)cc1	/	35*	-1	0	11	-6
CS(=O)(=O)N1CCN(c2ccccc2NC(=O)c2ccco2)CC1	-3	/	5	-29	42*	17
CSc1ccc(/C=C/c2ccc3cccc(O)c3n2)cc1	/	/	-30*	4	4	-17
COc1ccccc1NC(=O)CSc1n[nH]c(Cc2ccccc2)n1	-1	0	-19	-5	43*	-11
NC(=O)c1cc(C(=O)c2ccc(Cl)cc2)c[nH]1	/	/	-23*	0	19	-2
C[C@@H]1CN([C@@H](C)CO)C(=O)c2cccc(NC(=O)C3CC3)c2O[C@@H]1CN(C)Cc1ccc(C(F)(F)F)cc1	-5	-1	0	-2	0	-12
Cc1ccccc1S(=O)(=O)N1CCCCN2[C@H](CO)[C@@H](c3ccc(-c4cncnc4)cc3)[C@@H]2C1	-1	-1	-6	-5	14	-18
C[C@@H]1CCCCO[C@H](CN(C)Cc2ccccc2)[C@@H](C)CN([C@@H](C)CO)C(=O)c2cc(NC(=O)Nc3ccc4c(c3)OCO4)ccc2O1	1	0	1	37*	-29	17
CCN(CC)S(=O)(=O)c1cc(NC(=O)Cn2ncc(Cl)c(Cl)c2=O)ccc1C	/	-2	-26*	-8	-4	-24
Cc1noc(C)c1S(=O)(=O)N(C)C[C@H]1Oc2ccc(NS(=O)(=O)c3cn(C)cn3)cc2C(=O)N([C@H](C)CO)C[C@H]1C	6	0	2	2	10	-5
CCN(CC)CCN(C(=O)c1ccc2c(c1)OCCO2)c1nc2cc(C)cc(C)c2s1	10	-1	-21*	7	-18	10
SMILES	RAD54 branch	E-selectin induc	rRNA inh HTS	AF4-AF9 inh	INS-1E GSIS act	RAD52 inh
O=C(C[C@H]1CC[C@H](NC(=O)c2ccccc2)[C@@H](CO)O1)NCCc1ccncc1	-4	0	4	-2	7	4
CSc1ncccc1C(=O)Nc1ncc(C)s1	-10	0	4	-2	-8	1
CCC(=O)N1[C@@H]2c3ccc(-c4ccncc4)c(=O)n3C[C@@H]2[C@@H](CO)[C@@H]1C(=O)Nc1ccccc1	-1	-1	0	-1	10	9
COc1cccc(C(=O)Nc2ccc3c(c2)C(=O)N(C)C[C@H](OC)[C@H](C)CN(C)[C@H](C)CO3)c1	4	0	0	-2	-1	4
Cc1ccc(S(=O)(=O)N[C@H]2CC[C@H](CC(=O)N3CCc4ccccc4C3)O[C@@H]2CO)cc1	2	0	-4	-4	-6	9
O=C(NC1CCCCCCC1)c1ccc(CNc2c(N3CCOCC3)c(=O)c2=O)cc1	2	0	6	40*	-6	-9
CC(C)NC(=O)N(C)C[C@@H]1OCCCC[C@@H](C)Oc2ccc(NC(=O)CCC(F)(F)F)cc2C(=O)N([C@@H](C)CO)C[C@@H]1C	-1	3	4	-1	24	-17
COc1ccc2c3c(n(C)c2c1)[C@H](CO)N(C(=O)C1CCC1)CC31CN(C(=O)CN(C)C)C1	/	0	0	8	-6	5
Cc1cc(NC(=O)CCC(=O)N(c2ccccc2)C(C(=O)NC2CCCC2)c2ccc(F)cc2)no1 (stereo unspecified)	-1	36*	8	-6	11	-15
COc1cc(OC)c2c(-c3ccccc3)cc(C3CCCCC3)nc2c1	3	/	2	2	42*	-17
C[C@@H]1CCCCO[C@@H](CN(C)Cc2ccc3c(c2)OCO3)[C@H](C)CN([C@H](C)CO)C(=O)c2cc(NC(=O)Nc3ccc4c(c3)OCO4)ccc2O1	7	/	5	32*	-35	7
CCC(=O)N1CC2(C1)[C@H](c1ccccc1)[C@H](CO)N2Cc1ccccc1F	/	0	-1	1	15	-6
O=C(CSc1ncn[nH]1)c1cccc([N+](=O)[O-])c1	/	38*	5	-2	-21	-8
C#CCOCCOCCOCCNc1nc(N2CCN(C(=O)[C@H](CCCCN)n3cc([C@@H](N)CO)nn3)CC2)nc(N2CCN(C(=O)[C@H](CCCCN)n3cc([C@@H](N)CC(C)C)nn3)CC2)n1	-16	0	19	29*	28	44
CNC(C)C#Cc1ccc2oc3cc(C)c(C)cc3c(=O)c2c1 (stereo unspecified)	-4	0	-11	5	/	-30
